# Legend:
# [1] = biological target: Vascular endothelial growth factor receptor 1 (Homo sapiens, UniProt P17948); experiment: Inhibition of VEGFR1 tyrosine kinase activity in VEGF-stimulated human A498 cells after 60 mins by ELISA; type: cell-based
# How it was run: (§1)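 Lysed in ice-cold TBS/0.05% triton with protease and phosphatase inhibitors, heat/ethanol-fixed. Total phosphotyrosine read by HRP anti-phosphotyrosine with luminol chemiluminescence.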
# [2] = biological target: T1, Vascular endothelial growth factor receptor 2 (Homo sapiens, UniProt P35968); experiment: Ratio of Sunitinib IC50 to compound IC50 for VEGFR2 tyrosine kinase activity in VEGF-stimulated human U251 cells; type: cell-based; details: U-251
# T1 sequence (P35968 whole entry): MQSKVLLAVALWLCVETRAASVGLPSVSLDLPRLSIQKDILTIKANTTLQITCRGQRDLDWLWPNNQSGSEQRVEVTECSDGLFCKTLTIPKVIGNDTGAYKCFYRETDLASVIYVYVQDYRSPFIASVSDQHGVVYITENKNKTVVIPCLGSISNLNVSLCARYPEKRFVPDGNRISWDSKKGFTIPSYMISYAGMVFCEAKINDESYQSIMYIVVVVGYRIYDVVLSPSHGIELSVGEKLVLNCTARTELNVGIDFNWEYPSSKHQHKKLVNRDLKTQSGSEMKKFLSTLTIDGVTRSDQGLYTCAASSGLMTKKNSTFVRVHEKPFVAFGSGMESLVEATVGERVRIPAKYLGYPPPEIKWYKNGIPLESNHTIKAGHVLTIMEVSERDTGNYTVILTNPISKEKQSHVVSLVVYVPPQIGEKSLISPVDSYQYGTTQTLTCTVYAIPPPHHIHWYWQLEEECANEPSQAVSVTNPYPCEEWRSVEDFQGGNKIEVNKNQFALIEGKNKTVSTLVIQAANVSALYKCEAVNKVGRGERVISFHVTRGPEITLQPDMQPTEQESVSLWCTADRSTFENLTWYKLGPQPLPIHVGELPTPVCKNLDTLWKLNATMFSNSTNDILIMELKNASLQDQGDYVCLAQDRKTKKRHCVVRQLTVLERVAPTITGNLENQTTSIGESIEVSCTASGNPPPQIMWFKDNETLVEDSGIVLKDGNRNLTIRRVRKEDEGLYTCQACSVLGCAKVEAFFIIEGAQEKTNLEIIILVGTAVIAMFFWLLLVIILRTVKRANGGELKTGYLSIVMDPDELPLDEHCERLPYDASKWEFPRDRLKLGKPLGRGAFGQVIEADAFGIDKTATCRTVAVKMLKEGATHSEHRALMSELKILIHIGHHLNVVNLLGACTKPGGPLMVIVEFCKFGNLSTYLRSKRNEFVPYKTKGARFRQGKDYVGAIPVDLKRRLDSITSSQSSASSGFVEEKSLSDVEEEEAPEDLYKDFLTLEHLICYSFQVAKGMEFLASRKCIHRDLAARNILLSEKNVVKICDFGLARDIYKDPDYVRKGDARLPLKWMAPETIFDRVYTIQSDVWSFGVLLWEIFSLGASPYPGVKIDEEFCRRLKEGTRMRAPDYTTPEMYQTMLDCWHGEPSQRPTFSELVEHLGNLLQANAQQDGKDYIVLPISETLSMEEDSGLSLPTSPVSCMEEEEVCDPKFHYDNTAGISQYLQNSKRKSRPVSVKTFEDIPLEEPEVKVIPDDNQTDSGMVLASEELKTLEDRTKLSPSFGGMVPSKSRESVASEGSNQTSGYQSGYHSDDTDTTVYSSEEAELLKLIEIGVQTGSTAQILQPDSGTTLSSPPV
# How it was run: (§2)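 U251 cells, which naturally express high VEGFR-2, were grown to 60–75% confluence, kept 18 h serum-free, then pre-treated 60 min with 0.10–333 μM inhibitor before 100 ng/mL VEGF for 10 min. Total tyrosine phosphorylation was read by fixed-cell HRP-anti-phosphotyrosine ELISA with luminol luminescence, as % of growth factor alone.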
# [3] = biological target: Epidermal growth factor receptor (Homo sapiens, UniProt P00533); experiment: Inhibition of EGFR tyrosine kinase activity in EGF-stimulated human A431 cells after 60 mins by ELISA; type: cell-based, A-431
# Epidermal growth factor receptor, sequence (P00533 whole entry): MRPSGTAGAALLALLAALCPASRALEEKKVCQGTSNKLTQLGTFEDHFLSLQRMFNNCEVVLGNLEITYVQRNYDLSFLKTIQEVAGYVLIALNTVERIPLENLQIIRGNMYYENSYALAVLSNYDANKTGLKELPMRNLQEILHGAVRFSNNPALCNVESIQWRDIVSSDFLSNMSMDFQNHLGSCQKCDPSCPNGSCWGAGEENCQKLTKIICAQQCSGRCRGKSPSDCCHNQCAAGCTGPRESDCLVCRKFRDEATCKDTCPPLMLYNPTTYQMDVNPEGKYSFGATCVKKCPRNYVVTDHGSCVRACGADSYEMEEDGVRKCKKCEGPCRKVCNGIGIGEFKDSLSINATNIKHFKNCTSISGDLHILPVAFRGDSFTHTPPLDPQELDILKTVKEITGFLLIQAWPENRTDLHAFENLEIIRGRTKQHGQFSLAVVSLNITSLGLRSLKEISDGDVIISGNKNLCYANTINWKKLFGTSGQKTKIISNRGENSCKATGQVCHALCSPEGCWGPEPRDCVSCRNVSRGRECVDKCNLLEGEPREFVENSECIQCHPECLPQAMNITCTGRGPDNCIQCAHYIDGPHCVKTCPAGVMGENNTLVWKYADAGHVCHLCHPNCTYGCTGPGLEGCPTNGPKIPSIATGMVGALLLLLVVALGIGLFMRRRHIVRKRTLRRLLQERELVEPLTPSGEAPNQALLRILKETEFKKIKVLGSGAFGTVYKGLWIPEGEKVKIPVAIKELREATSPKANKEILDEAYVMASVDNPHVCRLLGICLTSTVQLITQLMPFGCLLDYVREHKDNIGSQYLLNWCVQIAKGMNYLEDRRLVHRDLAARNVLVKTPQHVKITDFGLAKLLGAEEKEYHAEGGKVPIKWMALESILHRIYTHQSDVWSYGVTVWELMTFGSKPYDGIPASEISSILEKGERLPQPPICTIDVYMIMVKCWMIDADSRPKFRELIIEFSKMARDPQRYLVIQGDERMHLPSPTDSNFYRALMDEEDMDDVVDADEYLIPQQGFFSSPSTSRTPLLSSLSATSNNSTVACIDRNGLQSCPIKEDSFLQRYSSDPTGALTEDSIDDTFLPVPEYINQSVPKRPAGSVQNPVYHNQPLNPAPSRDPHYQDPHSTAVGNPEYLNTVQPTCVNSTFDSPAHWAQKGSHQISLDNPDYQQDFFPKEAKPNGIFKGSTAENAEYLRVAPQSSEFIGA
# [4] = biological target: T1, Vascular endothelial growth factor receptor 2; experiment: Ratio of semaxanib IC50 to compound IC50 for VEGFR2 tyrosine kinase activity in VEGF-stimulated human U251 cells; type: cell-based; details: U-251; how it was run: as §2
# [5] = biological target: Platelet-derived growth factor receptor beta (Homo sapiens, UniProt P09619); experiment: Inhibition of PDGFRbeta tyrosine kinase activity in PDGF-BB-stimulated human SF-539 cells after 60 mins by ELISA; type: cell-based; how it was run: as §1
# Platelet-derived growth factor receptor beta, sequence (P09619 whole entry): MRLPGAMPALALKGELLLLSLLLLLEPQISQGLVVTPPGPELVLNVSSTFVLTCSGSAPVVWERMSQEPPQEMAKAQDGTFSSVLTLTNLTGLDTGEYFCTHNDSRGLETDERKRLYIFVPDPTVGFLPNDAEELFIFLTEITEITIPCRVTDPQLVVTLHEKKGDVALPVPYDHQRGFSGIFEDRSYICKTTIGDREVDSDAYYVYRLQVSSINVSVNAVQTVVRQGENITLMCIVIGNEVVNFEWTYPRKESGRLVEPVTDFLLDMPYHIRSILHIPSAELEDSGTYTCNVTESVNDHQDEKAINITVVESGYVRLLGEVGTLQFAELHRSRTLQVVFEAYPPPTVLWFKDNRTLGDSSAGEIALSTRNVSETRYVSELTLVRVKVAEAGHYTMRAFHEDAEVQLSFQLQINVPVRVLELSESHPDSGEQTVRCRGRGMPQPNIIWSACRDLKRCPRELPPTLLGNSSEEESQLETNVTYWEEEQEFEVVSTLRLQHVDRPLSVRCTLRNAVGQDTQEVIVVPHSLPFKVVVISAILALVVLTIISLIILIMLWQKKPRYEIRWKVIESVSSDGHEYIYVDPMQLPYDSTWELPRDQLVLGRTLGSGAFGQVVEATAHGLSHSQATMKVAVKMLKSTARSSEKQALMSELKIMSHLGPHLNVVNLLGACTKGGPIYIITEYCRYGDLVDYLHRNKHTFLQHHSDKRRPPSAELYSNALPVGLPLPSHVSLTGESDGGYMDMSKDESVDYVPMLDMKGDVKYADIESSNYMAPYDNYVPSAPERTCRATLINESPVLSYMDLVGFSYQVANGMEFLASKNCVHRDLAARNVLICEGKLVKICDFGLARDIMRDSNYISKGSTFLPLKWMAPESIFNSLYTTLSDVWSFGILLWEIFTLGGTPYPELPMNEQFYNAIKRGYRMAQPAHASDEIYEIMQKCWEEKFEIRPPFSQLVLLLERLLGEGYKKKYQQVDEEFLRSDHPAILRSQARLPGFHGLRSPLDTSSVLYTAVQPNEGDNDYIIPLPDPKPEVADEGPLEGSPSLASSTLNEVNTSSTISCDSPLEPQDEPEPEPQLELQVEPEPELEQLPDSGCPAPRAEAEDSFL
# A-431 = experiment: Cytotoxicity against EGFR overexpressing human A431 after 12 hrs by cyquant DNA dye-based fluorescence method; type: functional, cell-based; details: A-431, 12 h
# [6] = biological target: T1, Vascular endothelial growth factor receptor 2; experiment: Inhibition of VEGFR2 tyrosine kinase activity in VEGF-stimulated human U251 cells after 60 mins by ELISA; type: cell-based, U-251
# Vascular endothelial growth factor receptor 1, sequence (P17948 whole entry): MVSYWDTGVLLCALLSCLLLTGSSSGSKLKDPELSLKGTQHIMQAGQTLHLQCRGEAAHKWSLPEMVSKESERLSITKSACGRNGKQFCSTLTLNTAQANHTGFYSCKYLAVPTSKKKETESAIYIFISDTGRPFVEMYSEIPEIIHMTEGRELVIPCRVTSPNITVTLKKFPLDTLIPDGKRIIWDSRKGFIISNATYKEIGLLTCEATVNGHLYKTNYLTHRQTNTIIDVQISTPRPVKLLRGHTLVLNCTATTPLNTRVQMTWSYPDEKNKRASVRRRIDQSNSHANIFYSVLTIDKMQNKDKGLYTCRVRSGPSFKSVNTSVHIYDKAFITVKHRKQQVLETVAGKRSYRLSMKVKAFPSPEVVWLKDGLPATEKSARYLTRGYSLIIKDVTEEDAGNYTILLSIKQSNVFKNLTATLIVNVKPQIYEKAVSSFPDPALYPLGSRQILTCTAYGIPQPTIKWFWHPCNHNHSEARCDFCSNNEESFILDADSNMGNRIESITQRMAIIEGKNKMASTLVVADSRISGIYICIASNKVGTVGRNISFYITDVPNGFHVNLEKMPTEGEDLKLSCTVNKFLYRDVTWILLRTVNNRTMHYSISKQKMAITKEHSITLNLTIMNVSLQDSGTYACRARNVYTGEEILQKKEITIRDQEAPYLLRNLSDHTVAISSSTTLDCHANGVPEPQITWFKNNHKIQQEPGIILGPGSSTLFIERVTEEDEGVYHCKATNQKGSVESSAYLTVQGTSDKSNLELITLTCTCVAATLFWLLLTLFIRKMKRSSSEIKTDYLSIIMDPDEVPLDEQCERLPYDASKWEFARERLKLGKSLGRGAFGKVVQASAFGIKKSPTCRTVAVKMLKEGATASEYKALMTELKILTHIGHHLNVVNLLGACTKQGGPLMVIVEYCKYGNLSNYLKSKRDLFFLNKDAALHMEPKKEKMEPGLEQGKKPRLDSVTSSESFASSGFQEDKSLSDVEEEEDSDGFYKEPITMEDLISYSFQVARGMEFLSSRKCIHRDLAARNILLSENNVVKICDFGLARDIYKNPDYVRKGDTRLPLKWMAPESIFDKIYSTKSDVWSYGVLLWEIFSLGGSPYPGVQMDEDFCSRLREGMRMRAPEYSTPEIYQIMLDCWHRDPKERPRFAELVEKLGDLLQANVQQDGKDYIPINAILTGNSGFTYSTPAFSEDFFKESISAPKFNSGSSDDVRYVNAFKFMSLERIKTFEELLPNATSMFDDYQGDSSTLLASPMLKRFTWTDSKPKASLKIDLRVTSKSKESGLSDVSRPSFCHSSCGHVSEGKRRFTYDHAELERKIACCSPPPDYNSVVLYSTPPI
SMILES,IC50 [1],Ratio IC50 [2],IC50 [3],Ratio IC50 [4],IC50 [5],IC50 [6],IC50 (A-431)
Cc1ccccc1Cc1cc2c(Nc3ccc(Cl)cc3F)nc(N)nc2[nH]1,16 µM,,> 200 µM,,> 300 µM,29.8 µM,> 200 µM
COc1ccc(OC)c(Cc2cc3c(Nc4ccc(Cl)cc4F)nc(N)nc3[nH]2)c1,186 µM,189,113 µM,120,146 µM,0.1 µM,13.4 µM
Cc1ccccc1Cc1cc2c(Nc3ccc(Cl)cc3)nc(N)nc2[nH]1,45.9 µM,,0.24 µM,,> 300 µM,45.4 µM,5.6 µM

# Second part, led by results:
IC50 [1],Ratio IC50 [2],IC50 [3],Ratio IC50 [4],IC50 [5],IC50 [6],SMILES,IC50 (A-431)
> 200 µM,39,> 200 µM,25,193 µM,0.48 µM,Nc1nc(Nc2ccc(Cl)cc2F)c2cc(Cc3cccc4ccccc34)[nH]c2n1,46.7 µM
15.2 µM,,> 200 µM,,44.3 µM,56.7 µM,COc1ccc(OC)c(Cc2cc3c(Nc4ccc(Cl)cc4)nc(N)nc3[nH]2)c1,5.8 µM
> 200 µM,,,,,32.1 µM,Nc1nc(Nc2ccc(Cl)cc2)c2cc(Cc3cccc4ccccc34)[nH]c2n1,
,,,,,0.62 µM,COc1ccc(OC)c(Cc2cc3c(Nc4cccc(Br)c4)nc(N)nc3[nH]2)c1,> 50 µM

# Source: ChEMBL document CHEMBL1926631, “N⁴-Aryl-6-substitutedphenylmethyl-7H-pyrrolo[2,3-d]pyrimidine-2,4-diamines as receptor tyrosine kinase inhibitors” (Bioorg Med Chem, 2012)
